Assay results: ChEMBL document CHEMBL1149096 (J Med Chem, 2004)
“And” between values parts separate entries of the source, which are not always exact repeats. Equal values may be shown once. The source made the active and inactive calls.

Tests used:
Cavia porcellus [1] = species: Cavia porcellus; assay: Selectivity given as ratio of kappa receptor to delta receptor
[2] = target: Delta-type opioid receptor (Mus musculus) (UniProt P32300); conditions: Vas deferens; filed as agonist
Mus musculus [3] = species: Mus musculus; assay: Antinociceptive effect was determined by the ability to exhibit 80% reduction of naloxone induced sensitivity; Yes; format: functional, organism-based
Mu-type opioid receptor [4] = target: T1, Mu-type opioid receptor (Cavia porcellus, UniProt P97266); assay: Agonistic activity towards Opioid receptor mu 1 was determined in [35S]GTP-gamma-S, binding assay in guinea pig caudate; format: functional
Summary of the method: (§1)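 Guinea pig caudate membranes (10-20 µg protein) incubated 3 h at 22 °C in Tris-HCl pH 7.4 containing 100 mM NaCl, 10 mM MgCl2, 1 mM EDTA, 100 µM GDP and 0.05-0.1 nM [35S]GTP-γ-S, then filtered and counted. Nonspecific binding defined with 10 µM GTP-γ-S. Site isolation used CTAP, nor-BNI, NTI or TIPP. […] Three experiments pooled; logistic fit.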

[5] = target: T2, Kappa-type opioid receptor (Cavia porcellus, UniProt P41144); assay: Apparent binding affinity of compound was determined by antagonism towards Opioid receptor kappa 1 in [35S]GTP-gamma-S, binding assay in guinea pig caudate; format: functional
[6] = target: Mu-type opioid receptor (Cavia porcellus) (UniProt P97266)
Mu-type opioid receptor [7] = target: T1, Mu-type opioid receptor; assay: Apparent binding affinity of compound was determined by antagonism towards Opioid receptor mu 1 in [35S]GTP-gamma-S, binding assay in guinea pig caudate; format: functional
[8] = target: Opioid receptors; mu & delta (Rattus norvegicus) (UniProt P33533+P33535); assay: Selectivity given as ratio of mu receptor to delta receptor; format: protein assay
Mu-type opioid receptor [9] = target: T1, Mu-type opioid receptor; assay: Inhibitory concentration for inhibition of Opioid receptor mu 1 induced contractions in guinea pig ileum (GPI) smooth muscle assays; format: functional, tissue-based
Summary of the method: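 Electrically stimulated MVD (male ICR mice, 25-40 g) and GPI longitudinal muscle myenteric plexus strips (male Hartley guinea pigs, 250-500 g). Baths held 37 °C oxygenated Krebs bicarbonate (Mg-free for MVD), tension 1 g GPI / 0.5 g MVD. Stimulation 0.1 Hz, 0.4 ms pulses (2 ms MVD), supramaximal voltage. IC50 from two to four tissues by nonlinear least squares.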

Mu-type opioid receptor [10] = target: T1, Mu-type opioid receptor; assay: Antagonism of compound towards Opioid receptor mu 1 was determined using PL-017 in guinea pig ileum (GPI) smooth muscle contraction assays; d = agonist effect was observed; format: functional, tissue-based
Mus musculus [11] = species: Mus musculus; assay: Antinociceptive effect was determined at 100 nM in mouse; format: functional
Mu-type opioid receptor [12] = target: T1, Mu-type opioid receptor; assay: Agonistic activity towards Opioid receptor mu 1 was determined in [35S]GTP-gamma-S, binding assay in guinea pig caudate; g = not active as an agonist; format: functional; summary of the method: as §1
[13] = target: T2, Kappa-type opioid receptor; assay: Agonistic activity towards Opioid receptor kappa 1 was determined in [35S]GTP-gamma-S, binding assay in guinea pig caudate; format: functional; summary of the method: as §1
[14] = target: T2, Kappa-type opioid receptor; assay: Inhibitory concentration required for 50% inhibition of antagonism towards Opioid receptor kappa 1 in [35S]GTP-gamma-S, binding assay in guinea pig caudate; format: functional
Cavia porcellus [15] = species: Cavia porcellus; conditions: Ileum, filed as agonist
[16] = target: Delta-type opioid receptor (Mus musculus) (UniProt P32300); conditions: Vas deferens; filed as agonist; remark: listed apart in the source
[17] = target: T2, Kappa-type opioid receptor; assay: Agonistic activity towards Opioid receptor kappa 1 was determined in [35S]GTP-gamma-S, binding assay in guinea pig caudate; g = not active as an agonist; format: functional; summary of the method: as §1
[18] = target: Delta-type opioid receptor (Mus musculus) (UniProt P32300); assay: Agonist activity by the max response towards opioid receptor delta 1 induced contractions in mouse vas deferens (MVD) smooth muscle contraction assays; format: functional, tissue-based
Summary of the method: (§2)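 Electrically stimulated MVD (male ICR mice, 25-40 g) and GPI longitudinal muscle myenteric plexus strips (male Hartley guinea pigs, 250-500 g). Baths held 37 °C oxygenated Krebs bicarbonate (Mg-free for MVD), tension 1 g GPI / 0.5 g MVD. Stimulation 0.1 Hz, 0.4 ms pulses (2 ms MVD), supramaximal voltage. […] IC50 from two to four tissues by nonlinear least squares.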

[19] = target: Mu-type opioid receptor (Cavia porcellus) (UniProt P97266); conditions: Ileum, filed as agonist
[20] = target: Delta-type opioid receptor (Mus musculus) (UniProt P32300); conditions: Vas deferens
Mus musculus [21] = assay: Analgesic activity was calculated at time of peak drug effect when administered (icv) in mouse warm-water tail withdrawal assay; format: functional
Summary of the method: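 Male ICR mice dosed icv (5 µL; water or 100% DMSO) under light ether anaesthesia. 55 °C warm-water tail withdrawal read at 10-180 min, cutoff 10 s. %MPE = 100 × (test − control)/(cutoff − control). A50 and 95% CI taken at peak effect by linear regression.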

Mu-type opioid receptor [22] = target: Mu-type opioid receptor (Rattus norvegicus, UniProt P33535); assay: Binding affinity at Opioid receptor mu 1 by displacement of [3H]DAMGO in rat brain membrane; format: cell membranes
[23] = target: T2, Kappa-type opioid receptor; assay: Binding affinity at Opioid receptor kappa 1 by displacement of [3H]U-69593 in guinea pig brain membranes; format: cell membranes, Membrane
Mus musculus [24] = species: Mus musculus; assay: Antinociceptive effect was determined by the ability to exhibit 80% reduction of naloxone induced sensitivity; No; format: functional, organism-based
[25] = target: Mu-type opioid receptor (Cavia porcellus) (UniProt P97266); conditions: Ileum, filed as agonist; remark: listed apart in the source
[26] = target: Delta-type opioid receptor (Mus musculus) (UniProt P32300); conditions: Vas deferens; filed as agonist; remark: listed apart in the source
[27] = target: Delta-type opioid receptor (Mus musculus) (UniProt P32300); assay: Agonist activity by the maximum response towards opioid receptor delta 1 induced contractions in mouse vas deferens (MVD) smooth muscle contraction assays; format: functional, tissue-based; summary of the method: as §2
[28] = target: Mu-type opioid receptor (Cavia porcellus) (UniProt P97266); conditions: Ileum
[29] = target: Delta-type opioid receptor (Rattus norvegicus, UniProt P33533); assay: Binding affinity at opioid receptor delta 1 by displacement of [3H]DADLE in rat brain membrane; format: cell membranes
Delta-type opioid receptor, sequence (P33533 whole entry): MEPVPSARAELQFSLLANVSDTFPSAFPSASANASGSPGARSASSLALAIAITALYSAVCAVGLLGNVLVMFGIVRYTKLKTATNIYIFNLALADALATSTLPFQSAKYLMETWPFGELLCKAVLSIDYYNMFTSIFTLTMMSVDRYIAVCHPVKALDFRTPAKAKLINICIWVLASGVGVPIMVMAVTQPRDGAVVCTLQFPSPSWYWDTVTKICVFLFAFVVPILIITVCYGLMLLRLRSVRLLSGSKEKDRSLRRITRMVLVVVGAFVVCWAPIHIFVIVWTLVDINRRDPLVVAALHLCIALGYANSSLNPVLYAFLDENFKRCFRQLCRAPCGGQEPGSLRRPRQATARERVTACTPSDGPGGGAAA

Mu-type opioid receptor (Rattus norvegicus, UniProt P33535), sequence (P33535 whole entry): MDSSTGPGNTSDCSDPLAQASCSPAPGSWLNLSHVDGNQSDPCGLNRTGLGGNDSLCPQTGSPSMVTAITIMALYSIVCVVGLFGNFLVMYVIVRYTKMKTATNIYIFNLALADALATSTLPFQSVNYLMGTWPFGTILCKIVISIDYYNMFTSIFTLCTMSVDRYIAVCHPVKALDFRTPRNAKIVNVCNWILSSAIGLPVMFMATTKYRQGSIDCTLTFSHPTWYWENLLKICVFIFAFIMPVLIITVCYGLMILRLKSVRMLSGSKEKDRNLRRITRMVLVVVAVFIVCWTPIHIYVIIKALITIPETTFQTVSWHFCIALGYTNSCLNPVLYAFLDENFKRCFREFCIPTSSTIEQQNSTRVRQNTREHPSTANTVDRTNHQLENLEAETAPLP
T2 sequence (P41144 whole entry): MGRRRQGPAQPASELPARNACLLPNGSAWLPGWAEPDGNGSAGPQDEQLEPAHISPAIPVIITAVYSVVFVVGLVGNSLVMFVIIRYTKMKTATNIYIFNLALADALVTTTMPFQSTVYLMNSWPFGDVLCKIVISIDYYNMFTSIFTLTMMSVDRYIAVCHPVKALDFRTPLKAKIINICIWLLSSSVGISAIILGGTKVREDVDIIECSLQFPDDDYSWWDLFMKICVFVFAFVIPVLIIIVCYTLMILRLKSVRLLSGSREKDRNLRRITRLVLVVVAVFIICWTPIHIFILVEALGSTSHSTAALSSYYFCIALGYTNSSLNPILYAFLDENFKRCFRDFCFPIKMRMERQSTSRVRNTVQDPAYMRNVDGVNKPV
T1 sequence (P97266 whole entry): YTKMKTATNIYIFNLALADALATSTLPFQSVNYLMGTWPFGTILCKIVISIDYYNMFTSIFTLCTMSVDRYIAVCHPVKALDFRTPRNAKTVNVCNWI
Mu-type opioid receptor (Cavia porcellus), sequence (P97266 whole entry): as above
Delta-type opioid receptor (Mus musculus), sequence (P32300 whole entry): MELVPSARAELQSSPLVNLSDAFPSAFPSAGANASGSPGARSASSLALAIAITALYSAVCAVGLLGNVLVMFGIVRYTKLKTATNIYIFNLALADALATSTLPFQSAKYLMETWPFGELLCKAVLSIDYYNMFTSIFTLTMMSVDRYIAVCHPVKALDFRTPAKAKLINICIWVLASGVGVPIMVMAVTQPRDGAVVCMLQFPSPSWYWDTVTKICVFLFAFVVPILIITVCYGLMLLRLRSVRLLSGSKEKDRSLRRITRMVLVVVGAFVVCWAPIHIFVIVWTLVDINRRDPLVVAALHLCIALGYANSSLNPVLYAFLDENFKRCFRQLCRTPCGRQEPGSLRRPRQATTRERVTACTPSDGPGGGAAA
Opioid receptors; mu & delta (Rattus norvegicus), sequence (P33533 whole entry, looked up): as the sequence (P33533 whole entry) above
Opioid receptors; mu & delta (Rattus norvegicus), sequence (P33535 whole entry, looked up): as the sequence (P33535 whole entry) above

| SMILES | Ratio (Cavia porcellus [1]) | Ki (Mu-type opioid receptor [7]) [µM] | Ratio [8] | IC50 (Mu-type opioid receptor [9]) [µM] | Activity (Mus musculus [11]) [%] | EC50 [17] | Ki [23] [µM] | also measured |
| --- | --- | --- | --- | --- | --- | --- | --- | --- |
| CN1CC[C@]23c4c5ccc(O)c4O[C@H]2c2ncc(-c4ccccc4)cc2C[C@H]3[C@H]1C5 | 43 | > 1 | 13 | 0.0987 | 48 | – | – | Ke [2]: Agonist; Activity (Mus musculus [3]): Active; EC50 (Mu-type opioid receptor [4]): Not Active; Ki [5]: > 1 µM; Ke [6]: inactive; EC50 (Mu-type opioid receptor [10]): 1.03 µM |
| CN1CC[C@]23c4c5ccc(O)c4O[C@H]2c2ncc(-c4ccc(Cl)c(Cl)c4)cc2C[C@H]3[C@H]1C5 | 75 | > 1 | 25 | 0.447 | 44 | – | – | EC50 (Mu-type opioid receptor [12]; read-out: EC50): 1.31 µM; EC50 [13]: Not Active; Ki [14]: 4.77 µM; Ke (Cavia porcellus [15]): Agonist; Ke [16]: Agonist |
| Oc1ccc2c3c1O[C@H]1c4ncc(-c5ccc(Cl)cc5)cc4C[C@H]4[C@@H](C2)N(CC2CC2)CC[C@]314 | 2.3 | 0.0092 | 24 | 0.109 | – | Not Active | – | EC50 (Mu-type opioid receptor [12]): Not Active; Response [18]: 7.9%; Ke [19]: Agonist; Ke [20]: 6 nM |
| CN1CC[C@]23c4c5ccc(O)c4O[C@H]2c2ncccc2C[C@@]3(O)[C@H]1C5 | 15 | > 1 | 0.4 | 0.523 | – | Not Active | – | Activity (Mus musculus [3]): Active; EC50 (Mu-type opioid receptor [4]; read-out: EC50): 3 µM; Ki [5]: > 1 µM; Response [18]: 49%; A50 (Mus musculus [21]): 67.1 nM |
| C=CCN1C[C@H](C)N([C@H](c2ccc(C(=O)N(CC)CC)cc2)c2cccc(OC)c2)C[C@H]1C [SNC-80] | – | – | – | – | – | – | 8.76 | Ki (Mu-type opioid receptor [22]): 8.07 µM |
| CN1CC[C@]23c4c5ccc(O)c4O[C@H]2c2ncc(-c4ccc(Cl)cc4Cl)cc2C[C@H]3[C@H]1C5 | 366 | > 1 | 88 | 0.724 | 40 | – | – | EC50 (Mu-type opioid receptor [12]; read-out: EC50): 0.225 µM; EC50 [13]: Not Active; Response [18]: 28.3%; Ke [19]: Agonist; Ke [20]: 5.02 nM |
| CN1CC[C@]23c4c5ccc(O)c4O[C@H]2c2ncc(-c4ccccc4)cc2C[C@@]3(O)[C@H]1C5 | 124 | > 1 | 9 | 0.211 | 64 | Not Active | – | Activity (Mus musculus [24]): inactive; EC50 (Mu-type opioid receptor [4]; read-out: EC50): 0.66 µM; Ki [5]: > 1 µM; Ke [25]: Agonist; Ke [26]: Agonist |
| CN1CC[C@]23c4c5ccc(O)c4O[C@H]2c2ncccc2C[C@H]3[C@H]1C5 | 8 | > 1 | 1.6 | 0.0677 | 75 | Not Active | – | Activity (Mus musculus [24]): inactive; Ke [2]: Agonist; EC50 (Mu-type opioid receptor [4]; read-out: EC50): 3 µM; Ki [5]: > 1 µM; Ke [19]: Agonist |
| Oc1ccc2c3c1O[C@H]1c4ncc(-c5ccccc5)cc4C[C@@]4(O)[C@@H](C2)N(CC2CC2)CC[C@]314 | 20 | – | 16 | – | – | – | – | Response [27]: 4.7%; Ke [28]: 43 nM; Ke [20]: 3.7 nM |
| C[C@@H](NC(=O)[C@@H](N)Cc1ccc(O)cc1)C(=O)NCC(=O)N(C)[C@@H](Cc1ccccc1)C(=O)NCCO [DAMGO] | – | – | – | – | – | – | 5.82 | Ki [29]: 0.469 µM |
| CN1CC[C@]23c4c5ccc(O)c4O[C@H]2c2ncc(-c4ccc(Br)cc4)cc2C[C@H]3[C@H]1C5 | 18 | > 1 | 40 | 0.666 | – | – | – | EC50 (Mu-type opioid receptor [12]; read-out: EC50): 3.22 µM; EC50 [13]: Not Active; Activity (Mus musculus [3]): Active; Response [27]: 44%; A50 (Mus musculus [21]): 47.2 nM; Ke [25]: Agonist; Ke [20]: 20 nM |
| COc1ccc2c3c1O[C@H]1c4ncc(-c5ccc(Br)cc5)cc4C[C@@]4(O)[C@@H](C2)N(C)CC[C@]314 | 320 | – | 82 | – | – | – | 7.37 | Ki (Mu-type opioid receptor [22]): 1.89 µM; Ki [29]: 0.023 µM |
| Oc1ccc2c3c1O[C@H]1c4ncccc4C[C@@]4(O)[C@@H](C2)N(CC2CC2)CC[C@]314 | 11 | – | 1.9 | – | – | – | – | Response [27]: 0% |
| CN1CC[C@]23c4c5ccc(O)c4O[C@H]2c2ncc(-c4ccc(Br)cc4)cc2C[C@@]3(O)[C@H]1C5 | 108 | – | 49 | – | – | – | 0.432 | Ki (Mu-type opioid receptor [22]): 0.196 µM; Ki [29]: 0.004 µM |
| Oc1ccc2c3c1O[C@H]1c4[nH]c5ccccc5c4C[C@@]4(O)[C@@H](C2)N(CC2CC2)CC[C@]314 [NALTRINDOLE] | – | – | – | – | – | Not Active | 0.075 | EC50 (Mu-type opioid receptor [12]): Not Active; Response [27]: 16% and 18%; Ki [29]: 0.0016 µM |
| Oc1ccc2c3c1O[C@H]1c4ncc(-c5ccc(Cl)cc5)cc4C[C@@]4(O)[C@@H](C2)N(CC2CC2)CC[C@]314 | – | 0.0078 | – | 0.163 | 21 | Not Active | – | EC50 (Mu-type opioid receptor [12]): Not Active; Response [27]: 21% |
| COc1ccc2c3c1O[C@H]1c4ncc(-c5ccc(Cl)cc5)cc4C[C@@]4(O)[C@@H](C2)N(C)CC[C@]314 | – | – | – | – | – | – | > 7.1 | – |
